KCNK9 block = human KCNK9 channel inhibition. AID 488922. Q9NPC2. B-score at 10 µM. hit rate 1.2% among 310,000. HEK293 KCNK9, FluxOR thallium flux fluorescence; stronger effect = lower value;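 active = ratio B-score over 3 SD below the library mean, with starting fluorescence within 5 SD of its mean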;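 note: negative B-score means less thallium flux so channel inhibition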
Target sequence (Q9NPC2 whole entry, looked up): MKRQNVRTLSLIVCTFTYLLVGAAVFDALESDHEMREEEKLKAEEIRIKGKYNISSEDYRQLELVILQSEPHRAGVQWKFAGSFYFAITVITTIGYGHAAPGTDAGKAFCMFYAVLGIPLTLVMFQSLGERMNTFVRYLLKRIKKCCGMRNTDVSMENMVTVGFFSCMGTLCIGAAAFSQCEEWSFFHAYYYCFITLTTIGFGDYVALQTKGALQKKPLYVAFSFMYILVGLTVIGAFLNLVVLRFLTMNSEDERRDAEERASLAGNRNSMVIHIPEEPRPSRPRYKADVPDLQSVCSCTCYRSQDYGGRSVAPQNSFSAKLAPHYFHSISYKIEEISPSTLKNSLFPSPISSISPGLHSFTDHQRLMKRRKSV
KCNQ1 pot = potentiators or activators of human KCNQ1 potassium channel | B-score at 10 µM | P51787 | hit rate 0.35% among 310,000 | CHO-K1 KCNQ1, thallium flux FluxOR fluorescence; stronger effect = higher value;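 active = fluorescence ratio B-score, a plate-corrected score, at least three library SD, with initial intensity B-score within 5 SD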
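Schedule – 37 °C overnight plating, 90-min dark dye load, 20-min compound pretreatment · System – stable KCNQ1 CHO-K1 line · Probe or stimulus – thallium- and potassium-containing depolarizing buffer · Measured by – kinetic FluxOR fluorescence, 10 s baseline plus 110 s post-stimulus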
hERG protect = hERG (human) protection from proarrhythmic block. CHO-hERG, FluxOR thallium flux, dofetilide IC70 present. hit rate 0.51% among 310,000. activation (rescue from dofetilide block), less the hit threshold, % at 10 µM. AID 1511;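 active = activation above the mean of controls blocked by dofetilide plus 5 SD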;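 note: thallium influx through hERG after potassium depolarization seen as dye fluorescence rise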
Kir21 block = blocks the mouse Kir2.1 inward-rectifier potassium channel. P35561. HEK293-Kir2.1, FluxOR thallium flux fluorescence; stronger effect = lower value. B-score at 10 µM. hit rate 0.85% among 310,000;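 active = fluorescence ratio B-score at or below minus 3 SD of library scores, with starting-brightness B-score within 2 SD, cut at about -4.2 in these data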;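 note: channel flux triggered by added potassium and thallium sulfate stimulus; B-score of peak minus minimum fluorescence over baseline after thallium stimulus; more negative B-score means stronger Kir2.1 block with less thallium influx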
KCNK3 inh = human KCNK3 channel inhibition, primary screen; O14649; CHO-KCNK3 thallium flux, FluxOR fluorescence; stronger effect = lower value; B-score at 10 µM; hit rate 0.84% among 340,000; AID 602410;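 active = B-score under library mean minus 4 SD, starting fluorescence ratio at most library mean plus 5 SD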;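 note: more negative B-score means stronger inhibition of thallium flux through KCNK3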
Target sequence (O14649 whole entry, looked up): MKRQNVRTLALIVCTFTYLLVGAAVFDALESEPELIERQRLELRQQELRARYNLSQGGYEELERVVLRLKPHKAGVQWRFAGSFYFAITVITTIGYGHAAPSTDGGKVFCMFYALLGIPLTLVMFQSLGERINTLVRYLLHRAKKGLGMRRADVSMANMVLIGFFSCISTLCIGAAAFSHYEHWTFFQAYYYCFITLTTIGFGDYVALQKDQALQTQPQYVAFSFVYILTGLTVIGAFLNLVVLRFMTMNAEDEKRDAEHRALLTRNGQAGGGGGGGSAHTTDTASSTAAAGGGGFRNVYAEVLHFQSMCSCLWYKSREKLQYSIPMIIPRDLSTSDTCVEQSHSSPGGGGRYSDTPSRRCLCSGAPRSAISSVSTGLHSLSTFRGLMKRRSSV
KCNQ1 inh = human KCNQ1 channel inhibition; P51787; CHO-K1 KCNQ1, FluxOR thallium flux fluorescence; stronger effect = higher value; B-score at 10 µM; hit rate 1.3% among 310,000; AID 2642;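 active = compounds whose thallium flux B-score, printed positive for inhibition, exceeds three library SD while starting fluorescence stays within three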;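 note: channel opened by potassium depolarization with thallium stimulus after 20 min compound exposure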
KCNK9 block conf = human KCNK9 inhibitor confirmation. hit rate 43% among 4,900. shares compounds with KCNK9 block. AID 492992. inhibition, % at 10 µM. HEK293 KCNK9 cells, FluxOR thallium flux fluorescence;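 active = thallium signal inhibited by more than 5 SD of the compound-free buffer control wells, on both duplicate plates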
Kir21 sel = tests whether KCNK9 modulators also affect mouse Kir2.1; shares compounds with KCNK9 block; Kir2.1 cells, FluxOR thallium flux fluorescence; hit rate 4% among 4,900; inhibition, % at 10 µM;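 active = thallium signal drop more than 5 SD beyond the mean of the no-compound control wells, seen in both duplicate plates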;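 note: signal is fluorescence rise after thallium addition divided by baseline fluorescence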
KCNK9 uninduced = non-induced cell nonspecific activity of KCNK9 modulators | shares compounds with KCNK9 block | non-induced KCNK9-HEK293, FluxOR thallium flux | inhibition, % at 10 µM | hit rate 40% among 4,900 | AID 492997;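 active = thallium signal drop beyond 5 SD of the untreated control mean, on both duplicate plates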
Each line names hits and unclear results; the compound was inactive in the other large screens (follow-up assays come after a bar, where shown). Most compounds without a hit are left out; they make up all but 3.7% or so of the library.

CCOC(=O)C1(Cc2cccc(OC)c2)CCN(Cc2cccn2-c2nccs2)CC1	none
Cc1ccc(SCCN2CCC(C(C)(C)C)CCC2=O)cc1 (stereo not given)	none | KCNK9 block conf inactive | Kir21 sel inactive | KCNK9 uninduced inactive
Cc1ccc(-c2nc3c(c(=O)c4ccccc4n3C)c(=O)n2-c2ccc(F)cc2)cc1	none
COC(=O)c1cc(C)sc1NC(=O)CN1CCN(C(=O)c2ccco2)CC1	none
Cc1noc(NS(=O)(=O)c2ccc(NC(=O)C(Cl)(Cl)Cl)cc2)c1C	none
COc1ccccc1C(=O)C1CCCN(C(=O)CCc2ccccn2)C1 (stereo not given)	none
Cc1ccc(SCCN2CCC(NC(=O)OCc3ccccc3)CCC2=O)cc1 (stereo not given)	none | KCNK9 block conf inactive | Kir21 sel inactive | KCNK9 uninduced inactive
CC(C)CC(=O)NNC(=O)C(C)C	none
COc1cccc(C(CNC(=O)c2ccc(Cl)c(S(=O)(=O)N3CCCC3)c2)N(C)C)c1 (stereo not given)	none (no result: KCNK9 block, KCNQ1 pot, hERG protect, Kir21 block, KCNQ1 inh)
Cc1ccc(NC(=O)c2cccc(OC(F)F)c2)c(OC(F)F)c1	KCNK9 block -8.66 | KCNK9 block conf 54.0% | Kir21 sel inactive | KCNK9 uninduced 35.0%
Cc1sc(NC(=O)C2CCCCC2)c(C#N)c1-c1ccccc1	none | KCNK9 block conf inactive | Kir21 sel inactive | KCNK9 uninduced inactive
CCc1ccccc1NC(=O)Cn1nc(C(F)(F)F)cc1C1CC1	none
Cc1ccccc1Nc1nc(N)c2ccccc2n1	none
C#Cc1ccc([C@H]2C=C(C(=O)NCc3ccccc3)O[C@@H](OCc3ccc(CO)cc3)C2)cc1	none | KCNK9 block conf inactive | Kir21 sel inactive | KCNK9 uninduced inactive
CCC(=O)N1CCN(c2ccc(NC(=O)c3cc4ccccc4o3)cc2Cl)CC1	none
Cc1ccc(C)c(C(=O)OCC(=O)N(C)c2ccccc2)c1	none | KCNK9 block conf inactive | Kir21 sel inactive | KCNK9 uninduced inactive
COc1cccc(C(=O)/C=C/c2ccc(N3CCCCC3)c([N+](=O)[O-])c2)c1	KCNK9 block -8.3 | KCNK9 block conf 36% | Kir21 sel inactive | KCNK9 uninduced 35%
CN1N=C(c2ccc(Cl)cc2)CC(c2ccc(Cl)cc2)C1=O (stereo not given)	KCNK9 block -10.7 | KCNK9 block conf 38.5% | Kir21 sel inactive | KCNK9 uninduced 40.0%
CCc1ccc(S(=O)(=O)NCCc2csc(-c3cccnc3)n2)s1	none
Cc1ccc(O)c(C(=O)c2cc(C#N)c(=O)n(Cc3ccccc3)c2)c1	none
Cc1cccc(OCCCC(=O)N2CCCc3ccccc32)c1C	none | KCNK9 block conf inactive | Kir21 sel inactive | KCNK9 uninduced inactive
COc1ccccc1N1CCN(CC(=O)Nc2ccccc2C(=O)NCCc2ccccc2)CC1	none (no result: KCNK9 block, KCNQ1 pot, hERG protect, Kir21 block, KCNQ1 inh)
CC(C)[Si]1(C(C)C)OCC2OC(n3cnc4c(N)ncnc43)C(N)C2O[Si](C(C)C)(C(C)C)O1 (stereo not given)	none (no result: KCNK9 block, KCNQ1 pot, hERG protect, Kir21 block, KCNQ1 inh)
CN(c1ccccc1)S(=O)(=O)c1cccc(NC(=O)CSc2n[nH]c(N)n2)c1	none | KCNK9 block conf inactive | Kir21 sel inactive | KCNK9 uninduced inactive
CCOc1ccc(CCN2C(=S)N([C@@H](CC(C)C)CN3CCCC3CN3C(=S)NC[C@@H]3CC(C)C)C[C@@H]2CC(C)C)cc1 (stereo not given in full)	none (no result: KCNK9 block, KCNQ1 pot, hERG protect, Kir21 block, KCNQ1 inh)
CCOC(=O)C1(Cc2ccccc2)CCN(Cc2cccn2-c2nccs2)CC1	none | KCNK9 block conf inactive | Kir21 sel inactive | KCNK9 uninduced inactive
CCCCCCCCCCOC(=O)Cn1c(COc2ccc(Cl)cc2)[n+](C)c2ccccc21	KCNK9 block -10 | KCNK9 block conf 72% | Kir21 sel 50% | KCNK9 uninduced inactive
O=C(NCCNc1ccc([N+](=O)[O-])cc1C(F)(F)F)c1cccc(F)c1	none | KCNK9 block conf inactive | Kir21 sel inactive | KCNK9 uninduced inactive
O=C1C2=C(Nc3ccccc3SC2c2ccco2)c2ccccc21 (stereo not given)	KCNK9 block -18.5, KCNQ1 inh 13 | KCNK9 block conf 65.0% | Kir21 sel inactive | KCNK9 uninduced 30.5%
CCOC(=O)c1c(C)[nH]c(C(C)=NNC(=O)c2cccs2)c1C	none (no result: KCNK9 block, KCNQ1 pot, hERG protect, Kir21 block, KCNQ1 inh)
CC(C)(C)NC(=S)NC(=O)C12CC3CCC(CC(C3)C1)C2	none | KCNK9 block conf inactive | Kir21 sel inactive | KCNK9 uninduced inactive
CCOc1cc(N2CCOCC2)c(OCC)cc1NC(=O)CN1CCSC1=O	none (no result: KCNK9 block, KCNQ1 pot, hERG protect, Kir21 block, KCNQ1 inh)
CCOc1ccccc1OCCOCCOc1c(Cl)cccc1Cl	KCNK9 block -9 | KCNK9 block conf inactive | Kir21 sel inactive | KCNK9 uninduced 37.5%
COCCNCCCOc1ccc(C(C)(C)c2ccccc2)cc1	none
Oc1c(Br)cc(Br)cc1CNc1cccc2cccnc12	none
O=C(NC(=S)N1CCN(c2ccc(Cl)cc2[N+](=O)[O-])CC1)c1ccco1	none
CC(/C=N/NC(=O)c1ccccc1F)c1ccccc1 (stereo not given)	none
COC(=O)c1sc(-c2ccc(C(C)(C)C)cc2)cc1NC(=O)CCC(=O)O	none | KCNK9 block conf inactive | Kir21 sel inactive | KCNK9 uninduced inactive
C/C(CC(=O)Nc1ccc(Cl)c(C(F)(F)F)c1)=N\NC(N)=S	KCNQ1 inh 7 | KCNK9 block conf inactive | Kir21 sel inactive | KCNK9 uninduced inactive
CC(C)C[C@H](NC(=O)c1nc[nH]c1C(=O)NCC(=O)OC(C)(C)C)C(=O)OCc1ccccc1	none
CCNC(=O)N(C)C[C@H]1N[C@@](Cc2ccccc2)(C(=O)OC)[C@H]2C(=O)N(C)C(=O)[C@@H]12	none (no result: KCNK9 block, KCNQ1 pot, hERG protect, Kir21 block, KCNQ1 inh)
O=C(NCC(c1ccco1)N1CCc2ccccc21)C(=O)Nc1ccc(F)cc1F (stereo not given)	KCNK9 block -14 | KCNK9 block conf 32% | Kir21 sel inactive | KCNK9 uninduced 27%
O=C(OCC(=O)N1CCCc2ccccc21)c1cnc(Cl)c(Cl)c1	none | KCNK9 block conf inactive | Kir21 sel inactive | KCNK9 uninduced inactive
CN(C)/C=c1\sc2c(C#N)cc(C(=O)c3ccc(Br)cc3)n2c1=O	KCNK9 block -8.43 | KCNK9 block conf 35.5% | Kir21 sel 62.5% | KCNK9 uninduced 77.5%
COC(=O)c1ccc(COc2ccccc2/C=C(\C#N)C(=O)Nc2c(C)cc(C)cc2C)cc1	KCNK9 block -16 | KCNK9 block conf 78% | Kir21 sel inactive | KCNK9 uninduced 28%
CCc1ccccc1NC(=O)c1ccc(NCCc2ccccc2)c([N+](=O)[O-])c1	KCNK9 block -8.7 | KCNK9 block conf inactive | Kir21 sel inactive | KCNK9 uninduced 30%
O=C(Nc1c(Cl)cccc1Cl)c1ccc(-c2ccccc2)cc1	KCNK9 block -8.46 | KCNK9 block conf 33.5% | Kir21 sel inactive | KCNK9 uninduced inactive
COc1ccc(-c2ccc(SCC(=O)NC3CCCCC3)nn2)cc1	none

Bioassay records deposited in PubChem by Johns Hopkins Ion Channel Center.
